# Compounds with a hit are over-represented: about 4.8% of the library has one in this group of screens.
# HSF1 inhib – HSF1 inhibitors in luciferase reporter cells, primary screen, cell-based, NIH3T3, luminescence; NIH3T3-HGL HSE-luciferase, MG132-induced, luminescence 8 h; stronger effect = lower value; 0.77% of 300,000 active; activity change, negative = inhibition, % at 7.5 µM (by protocol);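 active = more than half of replicate wells show activity change below -50%, luminescence cut by over half; inconclusive = some wells, but at most half, below -50%; inactive = no replicate well below -50%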;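 note: luciferase reports HSF-1 transcriptional activity via heat shock element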
# GPR7 antagonist – GPR7 receptor antagonists, primary screen, cell-based, fluorescence, single concentration | Neuropeptides B/W receptor type 1 (Homo sapiens), P48145 | GPR7-expressing cells, fluorescence antagonist assay | AID 1861, 2009 | 1.1% of 290,000 active | inhibition, % at 4.4 µM; in the data active = inhibition above about 16%, passing the limit was not always enough;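 note: cells stimulated with the agonist NPW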
# Target sequence (P48145 whole entry, looked up): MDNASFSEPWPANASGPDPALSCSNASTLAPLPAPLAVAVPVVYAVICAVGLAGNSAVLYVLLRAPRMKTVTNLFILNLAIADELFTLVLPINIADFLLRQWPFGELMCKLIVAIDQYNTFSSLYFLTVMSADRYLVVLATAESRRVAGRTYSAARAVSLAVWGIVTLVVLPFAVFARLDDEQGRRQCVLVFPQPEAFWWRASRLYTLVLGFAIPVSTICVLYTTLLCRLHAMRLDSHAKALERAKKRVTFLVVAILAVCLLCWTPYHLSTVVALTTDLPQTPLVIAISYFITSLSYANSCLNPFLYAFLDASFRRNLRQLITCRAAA
# 697 NFkB inh – inhibitors of PMA/ionomycin-induced NF-kB reporter, 697 cells, primary screen, B-cell NF-kB inhibitor project, cell-based, luminescence, uHTS. AID 435022, 2010. 697 B-cell NF-kB luciferase reporter, 16 h. 0.33% of 330,000 active. inhibition, % at 4 µM; in the data active = inhibition above about 35%
# T cruzi repl – inhibitors of intracellular T. cruzi growth, primary screen, luminescence, NIH3T3 host cells; T. cruzi beta-gal in NIH3T3, 90 h; inhibition, % (test concentration not listed); 1.4% of 300,000 active; AID 1885, 2009;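 active = mean inhibition across valid replicates above about 55%, limit read from the data; inconclusive = mean below that limit but half or more replicates reach it; inactive = mean below it, under half of replicates reach it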;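 note: signal also drops with host cell toxicity which is not excluded here; higher percent means less beta-gal luminescence so fewer parasites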
#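 Material: NIH/3T3 host cells with β-galactosidase reporter T. cruzi; Input: 5,000 host fibroblasts per well; Medium: DMEM, 2% fetal bovine serum; Compound: 50 nL DMSO compound solution per well; Schedule: 3 h host attachment, then at least 90 h co-culture; Detection: luminescent β-galactosidase signal after 60 min lysis.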
# Jurkat NFkB inh – inhibitors of induced NF-kB luciferase reporter, primary screen, TCR NF-kB activation inhibitor project, cell-based, luminescence, uHTS. Jurkat, PMA/ionomycin-induced NF-kB luciferase reporter. inhibition, % at 4 µM. 0.53% of 330,000 active. AID 435003, 2010; in the data active = inhibition above about 50%
# HSF1 activator – HSF-1 activators, primary screen, NIH3T3-HGL cells, MG132 stress, luminescence, single point | NIH3T3-HGL HSF-1 luciferase reporter, 8 h; 100% = twice DMSO control signal | activation, % at 9 µM | 1.7% of 300,000 active | AID 504408, 2011;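 active = mean replicate activation of at least 50% with a set share of replicates each reaching 50%; inconclusive = only one of those two conditions met; inactive = mean below 50% and too few replicates reaching it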
# Jurkat NFkB conf – PMA/ionomycin-induced NF-kB reporter inhibitors, Jurkat retest, confirmation, T-cell NF-kB inhibitor project, cell-based, luminescence, single concentration; inhibition, % at 4 µM; shares compounds with Jurkat NFkB inh; Jurkat NF-kB luciferase, 16 h; 27% of 2,700 active; AID 435020, 2010;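 active = inhibition reaching about 45% at 4 µM in either replicate, limit read from the data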
# 697 NFkB conf – PMA/ionomycin-induced NF-kB reporter inhibitors, 697 retest, confirmation, B-cell NF-kB inhibitor project, cell-based, luminescence, single concentration; shares compounds with 697 NFkB inh; 697 B-cell NF-kB luciferase, 16 h; inhibition, % at 4 µM; 35% of 2,000 active; AID 449746, 2010; in the data active = inhibition mostly above about 28%, no sharp cut-off; inactive = mostly below about 22%
# A number is an active result; 0 = inactive; ? = inconclusive; - = not tested or not shown.
SMILES,HSF1 inhib,GPR7 antagonist,697 NFkB inh,T cruzi repl,Jurkat NFkB inh,HSF1 activator,Jurkat NFkB conf,697 NFkB conf
CC(=O)NC1=C(NC2CCS(=O)(=O)C2)C(=O)c2ccccc2C1=O (stereo not given),0,0,0,0,0,0,-,-
CCCCCC(=O)N/N=C(\C)c1ccc(N2CCCCC2)cc1,0,0,0,0,0,0,-,-
CCN1CCN(c2nc(-c3cccnc3)nc3ccccc23)CC1,0,0,0,0,0,0,-,-
CC1(C(=O)N2CCN(c3ccc([N+](=O)[O-])cc3)CC2)CC1(Cl)Cl (stereo not given),0,0,0,0,0,0,-,-
Cc1nn(-c2ccccc2)c(C)c1/C=N/NC(=O)c1cc(-c2cccs2)[nH]n1,0,0,45.2,0,53.3,0,56.8,51.0
COC(=O)c1cnc(Oc2ccc(NC(=O)NC(=O)c3c(F)cccc3F)cc2)cc1C(F)(F)F,0,0,0,0,0,0,-,-
CCCN1CCC(=O)N(CCSc2ccc(OC)cc2)CC1,0,-,0,0,54,0,0,-
O=C(Nc1ccc(S(=O)(=O)N2CCOCC2)cc1)c1ccc(CN2CCc3ccccc3C2)cc1,0,0,0,0,77,0,74,-
COCCNC(=O)c1c[nH]c2ccc(S(=O)(=O)N3CCc4ccccc43)cc2c1=O,0,0,0,0,0,0,-,-
CC(C)COc1cccc(-c2cc(C(=O)N/N=C/c3ccncc3)c3ccccc3n2)c1,-,0,0,-,0,-,-,0
O=C(CCc1nc2ccccc2s1)OCc1ccccc1F,0,0,0,0,0,0,-,-
COc1ccc(C(=O)Nc2ccc3ccccc3c2)cc1,0,0,0,0,0,0,0,0
Cc1cccc(NC(=O)CSc2nc3c([nH]c4ccccc43)c(=O)n2C)c1,0,0,0,0,0,0,-,-
Cc1ccc[n+](CC(=O)/C=C2\N(C)c3ccccc3C2(C)C)c1,0,0,48.3,0,55.4,0,0,0
O=C(N/N=C/C(Br)=C/c1ccccc1)c1ccncc1,0,0,0,0,0,0,-,-
CCOC(=O)c1sc(NC(=O)Nc2ccccc2Cl)cc1C,0,0,0,65,0,0,0,0
COC(=O)c1cn(NC(=O)c2cc([N+](=O)[O-])ccc2F)c(=O)c2ccccc12,0,0,0,0,97,0,90,-
Cc1ccc(NC2=NCC(Cc3ccc(Br)cc3)S2)cc1 (stereo not given),0,0,0,0,0,0,-,-
O=Nc1ccc(O)c2ncccc12,0,0,0,0,60,0,0,0
CCCCn1c(=O)[nH]c(=O)c2c1nc(-c1ccc(C)c([N+](=O)[O-])c1)n2CC,0,0,0,0,0,0,-,-
COc1ccc(C(NC(=O)c2cc(OC)ccc2OC)c2ccccc2)cc1 (stereo not given),0,0,0,0,0,0,-,-
CCCCCCCCCn1c2c(c(=N)c3c1CCC3)CCCC2,0,68,58,58,97,0,81,0
CCc1nnc(NS(=O)(=O)c2ccc(Nc3ccc4nonc4c3[N+](=O)[O-])cc2)s1,0,0,0,0,0,0,-,-
COc1cccc(-n2nnnc2SCC(=O)Nc2ccccc2OC)c1,0,0,0,0,0,0,-,-
O=C(CN1CCN(Cc2ccccc2Cl)CC1)N/N=C/C=C/c1ccccc1[N+](=O)[O-],0,0,0,0,0,0,-,-
SMILES,HSF1 inhib,GPR7 antagonist,697 NFkB inh,T cruzi repl,Jurkat NFkB inh,HSF1 activator,Jurkat NFkB conf,697 NFkB conf
CC(C)(C)c1ccc(C(=O)Nc2ccc(CC(=O)O)cc2)o1,-59.3,0,84.2,0,59.6,0,72.9,85.8
O=C(NCC(c1cccs1)N1CCOCC1)c1cc(S(=O)(=O)N2CCOCC2)ccc1F (stereo not given),0,-,0,0,0,0,-,-
CCOC(=O)c1c(NC(=O)Cc2ccccc2)sc2c1CC(C)(C)NC2(C)C,0,0,0,0,0,0,-,-
O=C1c2ccccc2C(=O)C1c1ccc2ccccc2n1,0,0,0,0,0,0,-,0
O=C(CNS(=O)(=O)c1cccc(Cl)c1)OCc1csc(-c2ccccc2)n1,0,0,0,0,0,0,-,-
Cn1cccc1/C=C1\CCc2ccccc2C1=O,0,0,0,0,0,0,0,0
Cc1nn2c(NCc3ccccn3)cc(C(C)C)nc2c1-c1ccccc1,0,0,0,0,0,0,-,-
Cc1cccc(N2C(=O)N3[C@@H]4c5ccccc5OC[C@@H]4[C@@H](c4ccccc4)[C@@]3(C)C2=O)c1,0,0,0,0,0,0,-,-
CC(Nc1ncnc2sccc12)c1ccccc1 (stereo not given),-81,0,43,0,61,0,62,60
COc1ccccc1N(CC(=O)NCCc1ccccc1)C(=O)CCC(=O)Nc1cc(C)ccn1,0,0,0,0,0,0,-,-
c1ccc2nc(-c3nc4ccccc4[nH]3)ccc2c1,0,0,0,0,0,0,-,0
Cc1ccc(COc2ccccc2-c2cc(C(=O)N/N=C/c3cccnc3)[nH]n2)cc1,0,0,0,0,53.5,0,0,-
COc1ccc(-c2coc3cc4oc(=O)c5ccccc5c4cc23)cc1F,0,0,0,0,73,0,0,-
COc1ccc2c(c1)C(=O)N1[C@H]3c4cc(Br)ccc4OC[C@@H]3[C@H](c3ccccc3)[C@]1(C)C(=O)N2,-,-,0,-,52,-,53,-
COc1cccc(-c2cc(C(=O)Nc3ccc([N+](=O)[O-])cn3)c3ccccc3n2)c1,0,0,0,0,0,0,-,-
CN(C)c1ccc(-c2n(C)c3ccccc3[n+]2C)cc1,0,0,42.4,73.0,75.6,0,60.2,57.0
Cn1cc(/C=C/C(=O)c2ccccc2)c2ccccc21,0,0,0,0,0,62,0,0
O=C(N/N=C/c1ccncc1)c1ccc(NS(=O)(=O)c2cccs2)cc1,0,0,0,0,0,0,-,-
O=c1cc[nH]c2ccc(Cl)cc12,0,0,0,0,0,0,-,-
Cc1nn(CC(=O)NC(C)C(C)C)c(C)c1S(=O)(=O)N1CCCCC1 (stereo not given),-,-,0,-,0,-,-,-
Cc1ccsc1/C=N/N=C/c1sccc1C,0,0,0,0,0,0,0,0
Oc1ccccc1-c1cc(-c2ccc3c(c2)OCCO3)n[nH]1,0,0,0,0,0,0,-,0
Cc1cc(C)c(C(=O)COC(=O)CCNS(=O)(=O)c2c(Cl)cccc2Cl)cc1C,0,0,0,0,0,0,-,-

# Source: PubChem (several laboratories)
